Hits are enriched below; roughly 3% of the tested compounds scored in any of these assays.
Rad51 HR inh – human RAD51 strand exchange inhibitors, primary screen, biochemical, fluorescence. 200,000 compounds, 0.085% hits. DNA repair protein RAD51 homolog 1 (Homo sapiens), Q06609. hRad51 DNA strand exchange, fluorescence dequenching. inhibition, % at 10 µM;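 active = inhibition above 40% at the single screening dose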;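 note: 0% = DMSO control wells and 100% = blanks with heterologous ssDNA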
Target sequence (Q06609 whole entry, looked up): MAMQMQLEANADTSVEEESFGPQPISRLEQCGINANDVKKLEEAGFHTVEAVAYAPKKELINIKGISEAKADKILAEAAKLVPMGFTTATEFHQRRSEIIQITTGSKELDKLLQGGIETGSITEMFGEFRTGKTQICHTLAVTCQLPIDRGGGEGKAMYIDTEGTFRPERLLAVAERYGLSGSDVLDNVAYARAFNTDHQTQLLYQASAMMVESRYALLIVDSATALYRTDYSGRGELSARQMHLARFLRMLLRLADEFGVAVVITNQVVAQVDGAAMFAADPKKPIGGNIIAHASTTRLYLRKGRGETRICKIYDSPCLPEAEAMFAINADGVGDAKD
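material = hRad51 filaments on single-stranded DNA | reagent = Donor/quencher-labelled 47-bp dsDNA substrate | compound = 10 µM final, single point | schedule = strand-exchange reaction 15 min at room temperature | measured by = fluorescein emission 520 nm, excitation 485 nm | read-out basis = % inhibition versus plate control and blank means | benchmarks = plate controls and plate blanks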
KCC2 mod – KCC2 cotransporter modulators, thallium flux, primary screen, cell-based, HEK293 KCC2, FluoZin-2 fluorescence, MLSMR; 190,000 compounds, 2.2% hits; B-score of Tl+ flux slope (higher = more flux/activation; lower = inhibition) at 10 µM; KCC2 cells, thallium flux FluoZin-2 fluorescence; AID 1456, 2008;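 active = thallium flux slope and its plate-corrected score both differing from the plate sample mean at a set confidence after two filtering rounds, in either direction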;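 note: slope of fluorescence scaled to starting intensity during 10 to 20 s after thallium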
PKD1 inh – inhibitors of human PKD1 kinase, biochemical, fluorescence polarization. inhibition, % (no concentration beside the values). PKD1 kinase fluorescence polarization assay. 200,000 compounds, 0.056% hits. Serine/threonine-protein kinase D1 (Homo sapiens), Q15139; in the data active = inhibition above about 50%
ROMK mod – ROMK potassium channel modulators, primary screen, cell-based, thallium flux, MLSMR library; Tet-inducible ROMK, thallium flux fluorescence; actives lie on both sides; ATP-sensitive inward rectifier potassium channel 1 (Homo sapiens), P48048; B-score at 10 µM; 130,000 compounds, 2% hits;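 active = signal ratio slope over the read window, or its plate-corrected B-score, at least 3 SD from the plate mean, either direction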;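 note: B-score of the F/F0 ratio slope over 7 to 12 s after thallium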
Target sequence (P48048 whole entry, looked up): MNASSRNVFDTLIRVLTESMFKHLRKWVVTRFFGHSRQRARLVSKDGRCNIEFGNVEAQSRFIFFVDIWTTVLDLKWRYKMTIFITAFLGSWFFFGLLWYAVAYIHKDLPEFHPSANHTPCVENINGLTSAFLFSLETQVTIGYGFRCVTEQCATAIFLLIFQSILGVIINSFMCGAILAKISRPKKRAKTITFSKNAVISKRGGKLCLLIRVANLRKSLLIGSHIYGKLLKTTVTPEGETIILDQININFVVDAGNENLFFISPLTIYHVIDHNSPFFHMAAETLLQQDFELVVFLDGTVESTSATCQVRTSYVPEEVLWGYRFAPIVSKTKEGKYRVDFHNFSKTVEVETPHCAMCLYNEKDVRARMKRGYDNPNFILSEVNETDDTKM
KCC2 secondary – KCC2 modulators in sodium-free buffer, confirmation, cell-based, HEK293 KCC2, thallium flux, secondary assay; shares compounds with KCC2 mod; FluoZin2 fluorescence; hits give high values; normalised thallium flux (F/F0 slope) at 10 µM; 3,700 compounds, 15% hits; AID 1713, 2009;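 active = thallium flux slope above the same plate's solvent-only control mean plus 3 SD; inconclusive = the two replicate wells disagree; inactive = no significant difference from solvent-only control wells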
KCC2 bumet counter – thallium flux persisting under bumetanide in KCC2 cells, confirmation, counter-screen for KCC2 modulator project, cell-based, HEK293 KCC2, FluoZin2, secondary assay 3; shares compounds with KCC2 mod; HEK293-KCC2 + bumetanide/ouabain; hits give high values; normalized thallium flux at 10 µM; 3,700 compounds, 49% hits; AID 1714, 2009;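 active = thallium entry rate above the same plate's blocked-transporter control wells by more than 3 SD; inconclusive = the two repeat wells disagree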;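 note: raw slope of fluorescence over initial fluorescence between 10 and 20 s after thallium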
KCC2 secondary2 – KCC2 modulators without ouabain present, confirmation, cell-based, HEK293 KCC2, thallium flux, FluoZin2, secondary assay 2. shares compounds with KCC2 mod. thallium flux FluoZin2 fluorescence; actives lie on both sides; F/F0 rise rate, 10–20 s post-thallium. normalized thallium flux at 10 µM. 3,700 compounds, 23% hits. AID 1715, 2009;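 active = thallium flux slope more than 3 SD above or below the plate's solvent-only control mean, mostly below; inconclusive = the two repeat wells disagreed; inactive = no significant shift from solvent-only controls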;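 note: raw slope with 0.1% DMSO as baseline and bumetanide as block control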
HEK counter1 – thallium flux modulation in parental HEK cells, confirmation, counter-screen for KCC2 modulator project, cell-based, counterscreen 1. thallium flux rate (normalised fluorescence) at 10 µM. HEK293 parental cells, thallium flux FluoZin2, ouabain; baseline-ratio fluorescence slope, 10–20 s after thallium. AID 1716, 2009. shares compounds with KCC2 mod. 3,700 compounds, 46% hits;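 active = thallium flux rate significantly above the same plate's solvent-only control wells, beyond their mean plus 3 SD; inconclusive = the two replicate wells gave conflicting results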
KCC2 retest ouab – KCC2 inhibitors and activators, ouabain retest, confirmation, HEK-KCC2 cells. shares compounds with KCC2 mod. 3,700 compounds, 48% hits. AID 1717, 2009. raw Tl+ flux slope (below DMSO = inhibition, above = activation) at 10 µM. HEK293-KCC2, thallium flux FluoZin2 fluorescence; bidirectional: low = inhibitor, high = activator;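 active = thallium flux slope beyond 3 SD from same-plate DMSO control mean in most replicates, usually higher, sometimes lower; inconclusive = repeat tests gave conflicting results; inactive = no significant difference from controls in most replicates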;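 note: slope of initial-normalized fluorescence between seconds 10 and 20 after thallium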
HEK counter2 – native HEK Tl+ uptake effects, second counter-screen – HEK cells, counterscreen 2, counter-screen for KCC2 modulator project, confirmation. shares compounds with KCC2 mod. HEK293 parental, thallium flux FluoZin-2 fluorescence slope. thallium flux slope at 10 µM. 3,700 compounds, 33% hits. AID 1718, 2009;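 active = thallium flux slope above the same plate's solvent-control mean plus 3 SD in both duplicate wells; inconclusive = duplicate wells that disagreed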;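 note: run without ouabain in cells lacking the KCC2 cotransporter; slope of fluorescence scaled to its starting value between 10 and 20 s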
* hit, by the source's call; ? = inconclusive; nt = no result shown.

SMILES | Rad51 HR inh | KCC2 mod | PKD1 inh | ROMK mod | KCC2 secondary | KCC2 bumet counter | KCC2 secondary2 | HEK counter1 | KCC2 retest ouab | HEK counter2
O=C1CC2(CCCC2)CC(=O)N1c1ccccc1 | 3.2 | 0.318 | -2.2 | nt | nt | nt | nt | nt | nt | nt
O=C(COC(=O)c1cc(-c2cccs2)nn1-c1ccccc1)Nc1ccc(F)c([N+](=O)[O-])c1 | nt | 0.0991 | -4.4 | 0.803 | nt | nt | nt | nt | nt | nt
Cc1ccc(N/C(=C\C(=O)c2ccccc2)C(=O)O)cc1 | -6.8 | nt | -1.4 | 0.217 | nt | nt | nt | nt | nt | nt
O=S1(=O)N=C(N2CCN(Cc3ccccc3)CC2)c2ccccc21 | -6.1 | -5.95* | 3.6 | -0.073 | 0.00655 | 0.00439 | 0.0242* | 0.008 | ? | 0.0106
CCOc1ccc(N2C(=O)CS/C2=N/NC(=O)COc2ccc3ccccc3c2)cc1 | -0.6 | -5.01* | 2.5 | nt | 0.00873 | 0.00597 | 0.0295* | 0.00451 | 0.0157* | 0.0109
Nc1nn(-c2ccccc2)c(N)c1N=Nc1ccc2c(c1)OCO2 | -36.4 | nt | -10.4 | 2.74 | nt | nt | nt | nt | nt | nt
COC(=O)CCCC1=CC2=C(c3ccccc3)C(=O)C(C)(OC(=O)C3CCCC3)C(=O)C2=CN1Cc1ccc(OC)cc1 (stereo not drawn) | 5.4 | -2.6* | nt | nt | 0.0147 | 0.00423 | 0.0295 | 0.00654 | 0.0156 | 0.00874
Cc1sc2c(c1C)C(O)=C(C(=O)Nc1ccccc1)S(=O)(=O)N2C | nt | -1.73 | nt | nt | nt | nt | nt | nt | nt | nt
CNC(=O)c1ccc(=O)n(Cc2cccc(C(F)(F)F)c2)c1 | -1.0 | -0.809 | -5.7 | -0.181 | nt | nt | nt | nt | nt | nt
CC(=O)N1CCC(N(CCN2CCOCC2)C(=S)Nc2ccccc2C)CC1 | -5.5 | 0.987 | -6.8 | 0.308 | nt | nt | nt | nt | nt | nt
Cc1ccc(/C=N/n2c(-c3cccc(Cl)c3)n[nH]c2=S)o1 | 2.9 | 45.1* | nt | nt | 0.00656 | 0.046* | 0.0324 | 0.0294* | 0.0401* | 0.0205*
CC(C)c1onc(C(=O)N2CCCCCC2)c1[N+](=O)[O-] | -3.3 | 1.36 | -2.1 | -0.822 | nt | nt | nt | nt | nt | nt
Cn1c(=O)c([N+](=O)[O-])c(NCc2ccc3c(c2)OCO3)c2ccccc21 | -1.6 | -1.95 | nt | nt | nt | nt | nt | nt | nt | nt
Cc1ccc(NC(=S)N=Nc2c(O)n(C)c3ccc(S(=O)(=O)N4CCOCC4)cc23)cc1C | nt | 7.43* | -22.1 | 1.06 | 0.011 | 0.0128* | 0.0336 | 0.0323* | ? | 0.0178*
CCn1c(CNc2cccc(C(F)(F)F)c2)n[nH]c1=S | 1.6 | -1.54 | -4.0 | -0.00123 | nt | nt | nt | nt | nt | nt
C=CCn1c(O)c(N=NC(=S)Nc2ccc(OC)c(Cl)c2)c2ccccc21 | nt | 20.9* | -7.5 | 0.341 | 0.00654 | 0.0292* | 0.0349 | 0.0238* | 0.0282* | 0.0158*
CCNC(=S)N/N=C/c1cccc(/C=N/NC(=S)NCC)c1 | -0.9 | -2.29 | 1.5 | 0.356 | nt | nt | nt | nt | nt | nt
O=C(C1CC1)N1CCc2cc(S(=O)(=O)NC3CCN(Cc4ccccc4)CC3)ccc21 | nt | nt | -10.3 | -0.3 | 0.00932 | ? | ? | 0.00785 | 0.0158* | 0.0108
O=C(O)/C(=C\c1ccc(Br)cc1)c1ccc(S(=O)(=O)N2CCCCC2)s1 | 1.8 | -6.89* | 11.1 | nt | 0.00764 | 0.00675 | 0.0329 | 0.00407 | 0.0123* | 0.0114
O=C(Nc1nnc(-c2ccccc2)o1)Nc1ccccc1Cl | nt | 19.6* | -13.7 | nt | ? | 0.0318* | 0.0382 | ? | 0.0364* | ?
C[C@H]1CC[C@H]2C(=O)N3[C@H](c4cccc(N5CCCC5=O)c4)[C@@H](C)CC[C@H]3C(=O)N2[C@@H]1c1cccc(N2CCCC2=O)c1 | nt | 4.91* | 0.8 | 0.554 | 0.00658 | 0.005 | ? | 0.00766 | 0.0178 | 0.0111
Cc1cccc(NC(=S)N=Nc2c(O)n(CN3CCOCC3)c3ccccc23)c1C | 2.6 | 5.32* | -0.4 | nt | 0.0235* | 0.0212* | 0.0346 | 0.012* | 0.0264* | 0.0123*
C/C(=N\NC(=O)CNc1cccc(C)c1)c1ccc(Br)s1 | 7.7 | 0.0768 | -9.2 | 0.0553 | nt | nt | nt | nt | nt | nt
CCOC(=O)CC1Sc2ccccc2NC1=S (stereo not drawn) | -9.8 | 6.93* | nt | nt | 0.0109 | 0.0239* | 0.0362 | ? | 0.0306* | ?
CNS(=O)(=O)c1ccc(NS(=O)(=O)c2ccccc2F)cc1 | 3.1 | 0.0185 | -3.1 | -0.687 | nt | nt | nt | nt | nt | nt
SMILES | Rad51 HR inh | KCC2 mod | PKD1 inh | ROMK mod | KCC2 secondary | KCC2 bumet counter | KCC2 secondary2 | HEK counter1 | KCC2 retest ouab | HEK counter2
COc1ccc(OC)c(NC(=O)Nc2cc(C(=O)O)ccc2C)c1 | nt | 0.0242 | -2.4 | 0.493 | nt | nt | nt | nt | nt | nt
CCOc1ccccc1-n1nnnc1SCc1nc2ccccc2s1 | nt | nt | 0.5 | nt | 0.0153 | ? | 0.0244* | 0.00579* | 0.0134* | 0.0091
O=C1CC(N2CCN(Cc3ccc4c(c3)OCO4)CC2)C(=O)N1c1cccc(Cl)c1 (stereo not drawn) | 9.1 | nt | 5.3 | -1.42 | nt | nt | nt | nt | nt | nt
Fc1ccccc1CSc1ccc(-c2ccco2)nn1 | 7.0 | -2.61 | 5.2 | nt | nt | nt | nt | nt | nt | nt
CC(=O)c1cccc(NC(=O)Nc2ccc(C(=O)N3CCCC3)cc2)c1 | 7.2 | 7.36* | -1.2 | nt | ? | 0.00377 | 0.0267 | 0.00642 | 0.0155 | 0.00942
COc1cccc2sc(Nc3nc(-c4cc5ccccc5oc4=O)cs3)nc12 | 8.5 | 0.595 | 18.9 | nt | nt | nt | nt | nt | nt | nt
O=c1c2ccc(Cl)cc2[nH]c(=S)n1Cc1cccnc1 | nt | 3.56* | 1.3 | nt | 0.0129* | 0.0297* | 0.0345 | 0.0153* | 0.0284 | 0.0115*
c1ccc(-c2nnsc2Sc2ccccn2)cc1 | 7.9 | -1.48 | 2.6 | -0.0668 | nt | nt | nt | nt | nt | nt
O=c1cc(CSc2nnnn2-c2ccccc2)nc2scc(-c3ccccc3)n12 | -0.8 | -4.71* | -5.2 | -0.236 | 0.00883 | 0.00724 | 0.0235* | 0.00652 | 0.0127* | 0.00936
O=C(NC(=S)Nc1ccc2c(c1)OCCO2)c1cccc2ccccc12 | nt | 11.4* | -3.1 | 1.97 | ? | 0.0862* | 0.0353 | 0.0345* | 0.0566* | 0.0157*
